Measured values published in paper PMC4854730 (The Journal of Experimental Medicine, 2016).

Columns and labels:
[1] = Compound E and XR9576 levels in brain tissue; assay type: in vivo, mouse; settings: LC-MS
Summary of the method: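 Brain hemispheres were homogenised by shaking with a steel ball (5 min, 20 Hz) in 45% methanol/45% acetonitrile/8% water/2% formic acid containing 1 µM internal standard, at 200 mg/ml. Extracts were centrifuged, filtered (0.8 µm) and run on capillary LC-MS (PLRPS column; water/acetonitrile gradient with 0.1% formic acid). Levels were quantified from internal-standard-normalised peak areas against an external curve prepared in control mouse brain extract.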

ISF Aβ40 = assay: baseline ISF Aβ40 in hippocampus measured with calibrated Aβ40 MIE; assay type: in vivo, APP/PS1 mice; settings: 60 min after XR9576 80 mg/kg; n = 8; mean ± SEM; control mice 99.12 ± 19.28 (n = 15); P = 0.008
[2] = test system: mRNA of genes related to APP processing or Aβ clearance; assay: qRT-PCR of APP processing and Aβ clearance genes in brain; assay type: in vivo, mouse; settings: 2 h after 80 mg/kg i.v.; cortex; n = 6/group; P = 0.08-0.94
Summary of the method: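 3-month-old mice received the Pgp inhibitor (80 mg/kg i.v.) or vehicle (5% dextrose) and were killed 2 h later. Cortical total RNA was reverse transcribed and run by SYBR Green qPCR with dissociation-curve checks. Genes were APP, PSEN1/2, nicastrin, APH-1, BACE1, ADAM10/17, Pgp, LRP1, IDE, NEP, MMP2 and MMP9. Levels were derived by ΔΔCt against mouse GAPDH and compared by t tests corrected for multiple comparisons.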

LRP1 = LRP1 protein levels in brain tissue; assay type: in vivo, mouse; settings: after XR9576 administration; n = 9/group; P = 0.35
P-glycoprotein (Pgp) = settings: rodents; ref Bankstahl et al., 2008; cited from earlier work
ISF Aβ = assay: in vivo microdialysis of ISF Aβ during isoflurane anesthesia; design: species or system mouse; settings: first 3 h of isoflurane anesthesia, n = 4, not significant, P = 0.135

Question: For `C[C@H](NC(=O)Cc1cc(F)cc(F)c1)C(=O)N[C@H]1N=C(c2ccccc2)c2ccccc2N(C)C1=O` [Compound E], which “Compound E level in brain tissue” value ([1]; within 5 min after intraperitoneal injection (30 mg/kg)) is on record?
Answer: 395 nM

Question: For `COc1cc2c(cc1OC)CN(CCc1ccc(NC(=O)c3cc(OC)c(OC)cc3NC(=O)c3cnc4ccccc4c3)cc1)CC2` [XR9576], which “XR9576 level in brain tissue” value ([1]; 1 h after injection, mouse brain extract, mean ± SEM) is on record?
Answer: 533.0 ± 68.11 µM

Question: What about the “absolute baseline concentration of ISF Aβ40” value (ISF Aβ40) of the same molecule?
Answer: 283.9 ± 80.38

Question: What about the “mRNA expression levels in the brain” value [2] of the same molecule?
Answer: did not find significant differences

Question: What about the “LRP1 protein levels in hippocampus” value (LRP1) of the same molecule?
Answer: did not change

Question: And the “time of maximum inhibition of Pgp activity after injection” value (P-glycoprotein (Pgp))?
Answer: 30 min

Question: Which “decrease of ISF Aβ levels” value (ISF Aβ) does the source give for `FC(F)OC(Cl)C(F)(F)F` (stereo not shown) [isoflurane] here?
Answer: 14%
